IC50, Km and kcat data for 10 compounds are collected here from ChEMBL document CHEMBL1143267, “Type II NADH dehydrogenase of the respiratory chain of Plasmodium falciparum and its inhibitors” (Bioorg Med Chem Lett, 2009).

Test [1] has as its system Plasmodium falciparum. The test is described as follows: Antimalarial activity against Plasmodium falciparum DD2 expressing Saccharomyces cerevisiae DHOD by [3H]hypoxanthine uptake. It is filed as functional, organism-based. Put shortly: (§1)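 Asexual parasite proliferation measured by [3H]-hypoxanthine incorporation dose–effect curves, in parental DD2 and a transgenic DD2 line expressing yeast cytoplasmic DHOD. IC50 from three independent experiments. Antimycin A, a mixture of A1–A4, expressed in mg/mL.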

For test [2], the target named is T1, Dihydroorotate dehydrogenase (fumarate) (Saccharomyces cerevisiae S288c, UniProt P28272).
T1 sequence (P28272 whole entry): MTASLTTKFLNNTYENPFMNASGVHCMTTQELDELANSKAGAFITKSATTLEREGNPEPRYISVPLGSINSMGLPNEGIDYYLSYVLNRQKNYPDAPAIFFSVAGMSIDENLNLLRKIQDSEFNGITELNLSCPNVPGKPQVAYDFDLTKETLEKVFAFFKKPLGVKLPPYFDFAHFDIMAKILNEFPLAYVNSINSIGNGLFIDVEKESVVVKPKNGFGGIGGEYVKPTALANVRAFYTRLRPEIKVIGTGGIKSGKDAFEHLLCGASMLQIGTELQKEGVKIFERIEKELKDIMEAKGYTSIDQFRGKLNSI
The test is described as follows: Inhibition of Saccharomyces cerevisiae DHOD.

A short description of test [3]: Inhibition of Plasmodium falciparum NDH2. In short, it runs like this: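 Purified recombinant His-tagged enzyme, HEPES pH 8.0. Reaction with 200 µM NADH and 100 µM CoQ0. NAD+ product quantified by fluorescence after acetophenone/formic acid derivatisation at 100 °C (ex 372/em 444 nm). Compounds tested up to 10 µM. IC50 from three independent experiments.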
Test [4] has as its target T2, Dihydroorotate dehydrogenase (Plasmodium falciparum, UniProt Q54A96).
T2 sequence (Q54A96 whole entry): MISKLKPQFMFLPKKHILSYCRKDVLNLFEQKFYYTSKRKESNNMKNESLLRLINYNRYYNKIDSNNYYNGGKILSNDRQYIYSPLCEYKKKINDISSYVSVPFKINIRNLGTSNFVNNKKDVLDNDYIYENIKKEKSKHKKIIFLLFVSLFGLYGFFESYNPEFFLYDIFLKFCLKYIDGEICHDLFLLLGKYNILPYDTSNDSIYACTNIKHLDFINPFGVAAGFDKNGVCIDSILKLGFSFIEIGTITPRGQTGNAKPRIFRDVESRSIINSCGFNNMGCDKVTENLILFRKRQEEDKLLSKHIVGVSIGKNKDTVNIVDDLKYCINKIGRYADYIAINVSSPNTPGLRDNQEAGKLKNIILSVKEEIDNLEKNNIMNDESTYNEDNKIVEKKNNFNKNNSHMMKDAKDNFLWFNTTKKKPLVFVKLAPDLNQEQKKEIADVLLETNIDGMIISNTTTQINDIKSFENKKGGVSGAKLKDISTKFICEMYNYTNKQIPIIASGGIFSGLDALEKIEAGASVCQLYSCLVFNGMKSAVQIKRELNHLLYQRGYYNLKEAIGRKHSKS
As to the kind of experiment: Inhibition of Plasmodium falciparum DHOD. In short, it runs like this:
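DCIP-coupled chromogenic assay with 500 µM L-dihydroorotate and 115 µM CoQ0 as electron acceptor. Compounds tested up to 10 µM. IC50 from three independent experiments.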

Test [5] has as its system Plasmodium falciparum. As to the kind of experiment: Activity of Plasmodium falciparum NDH2 expressed in Escherichia coli by Michaelis-Menten plot. Put shortly:
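Full-length enzyme with C-terminal 6xHis tag, purified in 0.5% Triton X-100. NAD+ formed was quantified by fluorescence: acetophenone base, then formic acid at 100 °C, excitation 372 nm, emission 444 nm. HEPES pH 8.0. One substrate (electron acceptor or NADH) varied while the other was fixed at 500 µM. Km and kcat from best-fit Michaelis–Menten curves, three independent experiments.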

In test [6] the test system is Plasmodium falciparum. The test is described as follows: Antimalarial activity against Plasmodium falciparum DD2 by [3H]hypoxanthine uptake. It is filed as functional, organism-based. In short, it runs like this: as §1

On to `CCCCCCCCCCCCc1cc(=O)c2ccccc2n1O`, for which the IC50 was above 10 µM in test [1], above 10 µM in test [2], above 10 µM in test [3] and 4 µM in test [4].
`CC1=CC(=O)c2ccccc2C1=O`: in test [5], the Km amounted to 239 µM and the kcat stood at 0.0767 s⁻¹.
For `O=C1C=CC(=Nc2cc(Cl)c(O)c(Cl)c2)C=C1`, in test [5], the Km was determined as 4.6 µM and the kcat stood at 0.0317 s⁻¹.
Take `CCCCCC[C@H]1C(=O)O[C@H](C)[C@H](NC(=O)c2cccc(NC=O)c2O)C(=O)O[C@@H](C)[C@@H]1OC(=O)CC(C)C` [ANTIMYCIN A]: the IC50 in test [1], in test [2], in test [3] and in test [4] was above 10 µM each time.
For `C[C@@H]1CC[C@H]2[C@@H](C)C(=O)O[C@@H]3O[C@@]4(C)CC[C@@H]1[C@]32OO4` [ARTEMISININ], the IC50 in test [1] is 0.006 µM; in test [2] it was above 10 µM; in test [3], above 10 µM; in test [4], above 10 µM.
For `O=C1C(O)=C([C@H]2CC[C@H](c3ccc(Cl)cc3)CC2)C(=O)c2ccccc21` [ATOVAQUONE], the IC50 in test [1] was above 10 µM; in test [2] it was above 10 µM; in test [6], 0.002 µM; in test [3], above 10 µM; in test [4], above 10 µM.
Turning to `c1ccc2c(c1)[I+]c1ccccc1-2` [DIPHENYLENEIODONIUM CHLORIDE], the concentration for half-maximal inhibition (IC50) in test [4] was above 10 µM.
Turning to `c1ccc([I+]c2ccccc2)cc1` [DIPHENYLIODONIUM CHLORIDE], the IC50 in test [1] was 10.6 µM; in test [2], above 10 µM; in test [6], 12.4 µM; in test [3] it was above 10 µM; in test [4] it was above 10 µM.
In the case of `O=c1cc(-c2ccccc2)oc2ccccc12` [FLAVONE], the 50% inhibitory concentration (IC50) in test [1] was above 10 µM; in test [2] it was above 10 µM; in test [6], 0.002 µM; in test [3], above 10 µM; in test [4], above 10 µM.
For `C=C(C)[C@H]1Cc2c(ccc3c2O[C@@H]2COc4cc(OC)c(OC)cc4[C@@H]2C3=O)O1` [ROTENONE], the IC50 in test [1], in test [2], in test [6], in test [3] and in test [4] was above 10 µM in each case.

One may read the IC50 as the point on the concentration scale where inhibition reaches its midpoint. By Km is commonly meant the substrate concentration at which the rate is half of its maximum. The term kcat denotes the number of substrate molecules converted per active site and unit of time at saturation.
